# What was measured:
# [1] = folding enthalpy; higher = less favourable; fluorescence melt of hairpins on a sequencing array, two-state fit; settings: sodium 0.088 M
# Summary of the method: (§1)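 Cy3 signals were normalised both to pre-quench Cy3 and to control constructs. They came from library hairpins carrying annealed Cy3 and quencher oligos on a sequenced MiSeq flow cell, imaged in 50 mM Na-HEPES pH 8.0, 25 mM NaCl, in 2.5 °C steps up to 60 °C. Bootstrapped two-state fits gave melting temperature and folding enthalpy, and four replicates were combined by inverse variance. Fitted temperatures were then raised by 9.35 °C to match UV melts.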
# [2] = melting temperature; fluorescence melt of hairpins on a sequencing array, two-state fit, raised by 9.35 °C to match UV melts; settings: sodium 0.088 M
# Summary of the method: as §1
Sequence,folding enthalpy [1],Tm [2]
GGCCGCGAAAGCGGAGCC ((((((....)))..))),-13.4 kcal/mol,53.9 °C
GATTGCGGAAACGTAGTC ((.(.((....)).).)),-11.4 kcal/mol,29.8 °C
GCGTCGCGAAAGCGGAGC ((..(((....)))..)),-27.6 kcal/mol,67.5 °C
GATCGCATAGGCGATC ((((((....)))))),-32 kcal/mol,68.2 °C
GCTTGCGGAAACGCGAGC (((.(((....))).))),-29.3 kcal/mol,64 °C
GTCTAATCGAAAGATGAC (((..(((....)))))),-14.8 kcal/mol,31.6 °C
GATCAGTGACCTGATC ((((((....)))))),-30.1 kcal/mol,48.7 °C
GCATACCGAAAGGTTGC (((.(((....)))))),-32.3 kcal/mol,54 °C
GAGCGCGGAAACACGCCC (.(((.(....).))).),-12 kcal/mol,38.4 °C
GAATCCGGAAACGGATCC (.(((((....))))).),-14.2 kcal/mol,40.6 °C
GCAGCGCGAAAGCTCCGC ((.(.((....)).).)),-11.6 kcal/mol,37.9 °C
CCTAAGAAATTAGG (((((....))))),-8.08 kcal/mol,28.1 °C
GCCACCGAAAGGTTTGGC ((((((....)))..))),-26.6 kcal/mol,48.7 °C
GGTGACGGAAACGTTACC (((.(((....))).))),-38.5 kcal/mol,53 °C
GTTCGCGAAAGCGCTAAC ((((((....)))..))),-9.92 kcal/mol,25.1 °C
GAGCGCGGAAACACGCTC (((((.(....).))))),-41.1 kcal/mol,56.2 °C
GGTCATGGAAACACGACC ((((.((....)).)))),-37.1 kcal/mol,43 °C
GCCGACCGAAAGGTAGGC (((.(((....))).))),-37.5 kcal/mol,69.3 °C

Sequence,folding enthalpy [1],Tm [2]
GTCGGCGAAAGCCAAGAC ((((((....)))..))),-15.2 kcal/mol,49.9 °C
GATCCCGCCGGGATC ((((((...)))))),-39.7 kcal/mol,67.6 °C
GCACGTGGAAACATGTGC ((((.((....)).)))),-36.8 kcal/mol,56.9 °C
GGCCCCGAAAGGGAGCC ((((((....))).))),-31.6 kcal/mol,68.4 °C
GCTCGGGGAAACCTGAGC ((((.((....)).)))),-35.1 kcal/mol,59.3 °C
GCGGGCGCGAAAGCGCGC (((..(((....)))))),-7.24 kcal/mol,63 °C
GCCGGTGGAAACACCAGC ((.((((....)))).)),-21.5 kcal/mol,48.4 °C
GGTTCGACGAAAGTCACC (((..(((....)))))),-11.9 kcal/mol,24.9 °C
GCTAGACGAAAGTCAGC (((.(((....)))))),-23.1 kcal/mol,54.2 °C
GGTGTCTCGAAAGAGACC (((..(((....)))))),-12.3 kcal/mol,49.4 °C
GTTCCCGAAAGGGCAAC ((((((....))).))),-14.7 kcal/mol,40.4 °C
GAGGGGCGAAAGCCGCTC (((.(((....))).))),-30.6 kcal/mol,69.3 °C
GCAGTGCGAAAGCAAAGC ((..(((....)))..)),-13.3 kcal/mol,51.3 °C
GCACCTGGAAACAGACGC ((..(((....)))..)),-15.3 kcal/mol,29.2 °C
CGGACGGAAACGTCCCG ((((((....))).))),-10.8 kcal/mol,50.7 °C
GATGCGCGAAAGCGATC (((.(((....)))))),-12 kcal/mol,41.3 °C
GGCTGCGCGAAAGCGGCC (((..(((....)))))),-19.2 kcal/mol,60.3 °C

# Source: the array DNA melting data of Ke et al. (doi:10.1101/2024.01.08.574731)
